RGS8-Gao = regulators of human RGS8-Galphao interaction; P09471; multiplexed bead flow cytometry, RGS8-Galphao binding; actives lie on both sides; response (percent of control binding), % at 10 µM; hit rate 0.34% among 220,000; AID 1423; in the data active = response below about 60% or above about 140%; inactive = in between;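 note: Galphao activated as the GDP aluminium fluoride complex binding bead-coupled RGS8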
Target sequence (P09471 whole entry, looked up): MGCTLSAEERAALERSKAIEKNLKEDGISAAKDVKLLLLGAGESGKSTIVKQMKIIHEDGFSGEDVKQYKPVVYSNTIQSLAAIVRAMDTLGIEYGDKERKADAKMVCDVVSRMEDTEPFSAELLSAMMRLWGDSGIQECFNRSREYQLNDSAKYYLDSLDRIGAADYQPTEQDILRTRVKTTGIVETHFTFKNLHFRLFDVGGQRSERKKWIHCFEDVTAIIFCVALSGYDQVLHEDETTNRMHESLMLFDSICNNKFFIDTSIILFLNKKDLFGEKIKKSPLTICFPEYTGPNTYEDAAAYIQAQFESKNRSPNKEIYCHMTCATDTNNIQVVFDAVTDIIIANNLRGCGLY
RGS7-Gao reg = modulates binding of RGS7 to human Galphao. P09471. Multiplexed bead flow cytometry; actives lie on both sides. binding response (% of control), % at 10 µM. hit rate 0.35% among 220,000; in the data active = binding response below about 49% or above about 150%; inconclusive = no clear call, values can overlap the other calls; inactive = in between;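 note: fluorescent Galphao held in activated GDP-AlF4 state binding bead-coupled RGS7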
RGS4-Gao reg = human RGS4-Galphao interaction regulation | binding response (% of control), % at 10 µM | Multiplexed bead flow cytometry, RGS4-Galphao binding; actives lie on both sides | P09471 | hit rate 0.33% among 220,000; in the data active = binding response below about 49% or above about 150%; inactive = in between;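 note: fluorescent Galphao activated with aluminum fluoride binding bead-coupled RGS4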
Calb biofilm kill = mixture kills Candida albicans biofilm cells. C. albicans biofilm persisters + clotrimazole, fluorescence viability; primary screen in compound mixtures of four per well. inhibition, % at 7.6 µM. hit rate 0.02% among 120,000. AID 1242;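 active = inhibition above 30.3% in the primary screen of four-compound pools, then above 30% when the compound was retested; inconclusive = passed the primary limit but could not be retested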;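 note: compounds exposed to preformed 24 h biofilms for 48 h; 0% = untreated biofilm control and 100% = clotrimazole plus chlorhexidine kill blank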
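System: C. albicans CAF4-2 wild-type biofilms; Medium: RPMI/MOPS medium, pH 7.0; Reagent: Clotrimazole, 50 µg/mL; Times: biofilm formation 24 h, compound exposure 48 h, 37 °C; Detection: 2-h Alamar Blue fluorescence, 535/590 nm excitation/emission; Evaluation: percent inhibition of biofilm viability.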
RGS16-Gao = RGS16-Galphao interaction regulator (human). O15492+P09471. bead-based flow cytometry RGS16-Galphao binding, fluorescence; actives lie on both sides. binding response (% of control), % at 10 µM. hit rate 0.38% among 220,000;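 note: Galphao activated by GDP with aluminum fluoride before binding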
RGS4-Gao HTS = regulators of human RGS4-Galphao interaction; hit rate 99% among 1,600; shares compounds with RGS16-Gao; multiplexed bead flow cytometry, RGS–Galpha-o binding; RGS4–Galpha-o binding response, % at 10 µM;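 note: fluorescently labeled Galpha-o bound to GDP with aluminium fluoride binding biotinylated RGS beads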
Target sequence (P09471 whole entry, looked up): as above
Target sequence (P49798 whole entry, looked up): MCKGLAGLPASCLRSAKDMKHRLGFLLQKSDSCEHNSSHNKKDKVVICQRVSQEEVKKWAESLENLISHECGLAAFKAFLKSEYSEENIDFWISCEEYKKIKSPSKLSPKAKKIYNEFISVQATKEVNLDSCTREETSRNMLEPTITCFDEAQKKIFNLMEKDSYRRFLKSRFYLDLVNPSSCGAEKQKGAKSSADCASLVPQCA
Biotin-avidin = interferes with biotinylated probe binding to avidin beads | shares compounds with RGS16-Gao | streptavidin beads, fluorescein-biotin binding, flow cytometry | inhibition, % at 10 µM | 1,700 tested, under 10 active | AID 1783;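 active = inhibition above 50%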;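 note: median green fluorescence of gated singlet beads compared with DMSO control wells; 0% = DMSO wells and 100% = complete loss of bead fluorescence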
RGS8-Gao confirm = confirmation of regulators of human RGS8-Galphao interaction | shares compounds with RGS16-Gao | binding response (% of control), % at 10 µM | bead-based flow cytometry RGS8-Galphao binding, fluorescence; actives lie on both sides | hit rate 3% among 1,700; in the data active = binding response below about 72% or above about 130%; inactive = in between;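 note: Galphao activated as GDP AlF4 complex before binding bead RGS8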
RGS7-Gao single = confirmation of regulators of human RGS7-Galphao interaction. shares compounds with RGS16-Gao. bead-based flow cytometry RGS7-Galphao binding; actives lie on both sides. response (percent of control binding), % at 10 µM. hit rate 7.8% among 1,700. AID 1837; in the data active = response below about 75% or above about 130%; inactive = in between;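 note: fluorescent Galphao activated with GDP and aluminum fluoride binding bead-coupled RGS7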
RGS16-Gao single = confirmation of regulators of human RGS16-Galphao interaction; shares compounds with RGS16-Gao; bead-based flow cytometry, RGS16-Galphao binding; actives lie on both sides; response (% of control binding), % at 10 µM; hit rate 4% among 1,700; AID 1838; in the data active = response below about 74% or above about 130%; inactive = in between;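 note: Galphao activated as the GDP aluminium fluoride complex binding bead-coupled RGS16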
RGS4-Gao single = confirmation of regulators of human RGS4-Galphao interaction. shares compounds with RGS16-Gao. RGS4-Galphao binding, multiplexed bead flow cytometry; actives lie on both sides. binding response (% of control), % at 10 µM. hit rate 4% among 1,700. AID 1840; in the data active = binding response below about 74% or above about 130%; inactive = in between
RGS19-Gao conf = confirmation of regulators of human RGS19-Galphao interaction | bead-based flow cytometry RGS19-Galphao binding; actives lie on both sides | hit rate 5% among 1,700 | shares compounds with RGS16-Gao | response (percent of control binding), % at 10 µM; in the data active = response below about 50% or above about 160%; inactive = in between;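 note: 100% = no compound control and 0% = blank background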
Active calls of the source: *; i = inactive; ? = inconclusive; . = no result shown; [ ] = remark or other dose. An excerpt weighted towards active compounds, which were near 0.74% of everything screened. Unless noted, the rule behind the calls is not given here.

SMILES	RGS8-Gao	RGS7-Gao reg	RGS4-Gao reg	Calb biofilm kill	RGS16-Gao	Biotin-avidin	RGS8-Gao confirm	RGS7-Gao single	RGS16-Gao single	RGS4-Gao single	RGS19-Gao conf	others
COc1cc(CNC23CC4CC(CC(C4)C2)C3)ccc1OCc1ccccc1	100	99	100	12	101	.	.	.	.	.	.
Cc1ccc(C(=O)NCC(=O)Nc2cccc(C(F)(F)F)c2)cc1	100	98	98	23	101	.	.	.	.	.	.
CCOC(=O)C1CCN(C(=O)CNS(=O)(=O)c2cccs2)CC1	99	99	99	.	101	.	.	.	.	.	.
O=C(Cn1nc(-c2ccccc2)ccc1=O)Nc1ccc(N2CCN(C(=O)c3cccs3)CC2)cc1	99	102	100	28	88	.	.	.	.	.	.
Nc1n[nH]c(N)c1N=Nc1ccccc1	100	99	102	-6	108	.	.	.	.	.	.
O=C1C2C3C=CC(C2C(=O)N1C1CCCCC1)C1C2C(=O)N(C4CCCCC4)C(=O)C2C31 (stereo unspecified)	100	100	98	14	96	.	.	.	.	.	.
CCC(=O)Nc1ccc(C(=O)N/N=C/c2cc(Br)c(OC)cc2OC)cc1	104	103	100	6	105	.	.	.	.	.	.
CCCCN1C(=O)/C(=C/C=C2\Oc3ccccc3N2CC)SC1=S	103	108	102	9	107	.	.	.	.	.	.
Cc1ccc(S(=O)(=O)CC(=O)Nc2ccc(F)c(F)c2F)cc1	9.2*	?	-12*	17	-6.7*	-1	101	101	99	101	97
COc1cc(OC)c(-c2nc3c[n+](CC(=O)c4ccccc4)ccc3n2C)cc1OC	98	101	102	.	87	.	.	.	.	.	.
Cc1ccc(C2(C)NC(=O)N(CC(=O)NCCC3=CCCCC3)C2=O)cc1 (stereo unspecified)	102	100	100	.	101	.	.	.	.	.	.
Cn1cc(C(=O)c2ccc(Cl)cc2Cl)cc1C(=O)N/N=C(\N)COc1cccc(C(F)(F)F)c1	101	102	100	.	104	.	.	.	.	.	.
O=C(/C=C/c1ccco1)NCc1ccc(F)cc1	100	100	105	19	102	.	.	.	.	.	.
C#CCNC(=O)C1=C[C@@H](C(C)(C)C)C[C@@H](OCc2ccc(CO)cc2)O1	22*	21*	30*	14	17*	0	100	103	101	101	97
COc1ccc(CCNC(=O)c2cnn(-c3ccc(C)c(C)c3)c2NC(=O)c2ccco2)cc1OC	.	.	.	.	.	-2	102	101	102	102	103
Cc1cc(C)nc(/N=C2\NC(=O)CC3C(=O)NCCN23)n1 (stereo unspecified)	13*	12*	21*	.	10*	0	105	95	101	102	79
Cc1nc2c(cc1C#N)C(=O)c1ccccc1-2	74	85	86	7	18*	-1	98	99	99	99	97	RGS4-Gao HTS=86*
C#CCNC(=O)C1=C[C@@H](C2CC2)[C@H](CCCO)[C@@H](OCC)O1	8.9*	-5.5*	4.8*	11	0.9*	-2	103	104	100	103	94
O=C(NCCNC(=O)C1CC2CCC1C2)C1CC2CCC1C2 (stereo unspecified)	100	186*[activator]	123	.	111	-1	100	96	98	96	100	RGS4-Gao HTS=123*
Cc1scc(C(=O)NNC(=S)NCC2CCCO2)c1-c1ccccc1 (stereo unspecified)	71	100	98	8	22*	2	92	89	90	90	99	RGS4-Gao HTS=98*
CNC(=O)/C(C#N)=C/c1cc(C)n(-c2ccc(N3CCOCC3)cc2)c1C	104	?	254*[activator]	17	216*[activator]	-1	102	92	96	95	107
Cc1[nH]c2ccccc2c1/C=N/NC(=S)NC(C)C	102	176*[activator]	125	7	118	2	108	259*[activator]	149*[activator]	184*[activator]	230*[activator]	RGS4-Gao HTS=125*
CCOc1ccccc1N1CCN(C(=O)c2ccc3[nH]c4c(c3c2)CCCC4)CC1	74	81	84	-11	24*	0	100	100	99	100	93	RGS4-Gao HTS=84*
COc1ccc2c(c1OC)C(=O)OC2Nc1ccc(S(=O)(=O)N=C(N)N)cc1 (stereo unspecified)	96	?	88	11	92	.	.	.	.	.	.
COC(=O)Cc1c(C)nc2nc(NCc3ccc(Cl)cc3)[nH]n2c1=O	118	151*[activator]	155*[activator]	.	178*[activator]	2	100	100	102	100	89
SMILES	RGS8-Gao	RGS7-Gao reg	RGS4-Gao reg	Calb biofilm kill	RGS16-Gao	Biotin-avidin	RGS8-Gao confirm	RGS7-Gao single	RGS16-Gao single	RGS4-Gao single	RGS19-Gao conf	others
CC1CN(S(=O)(=O)c2ccc(C(=O)Nc3nnc(-c4ccccn4)o3)cc2)CC(C)O1 (stereo unspecified)	12*	-18*	15*	14	9.5*	-2	101	101	100	100	114
CCCCNC(=S)NNC(=O)c1nn(C)cc1Cl	104	104	98	12	96	.	.	.	.	.	.
CCCCOC(=O)C(NC(=O)c1ccccc1)=C(C)C	5.2*	-16*	-36*	.	-33*	-2	102	101	105	98	95
COc1cc2[nH]c(=S)n(C3CCCC3)c(=O)c2cc1OC	117	108	99	.	182*[activator]	3	104	104	102	103	116	RGS4-Gao HTS=99*
CC1CCc2sc(C(=O)N/N=C/c3ccc(O)cc3)cc2C1 (stereo unspecified)	101	?	101	16	97	.	.	.	.	.	.
COc1cc(-c2cc(C(=O)O)c3cc4c(cc3n2)OCCO4)cc(OC)c1OC	.	.	.	.	.	2	100	101	99	101	105
O=C(c1ccc(S(=O)(=O)NCc2ccco2)cc1)N1CCN(Cc2ccc3c(c2)OCO3)CC1	158*[activator]	120	122	13	336	-1	100	97	100	98	101	RGS4-Gao HTS=122*
O=C(CSc1nc2ccc([N+](=O)[O-])cc2s1)c1ccc2ccccc2c1	31*	?	3.0*	14	5.0*	1	101	106	104	105	109
CCOC(=O)c1nc(C)nc(Sc2n[nH]c(-c3cc(C(F)(F)F)cc(C(F)(F)F)c3)n2)c1C	99	?	101	21	103	.	.	.	.	.	.
Cc1ccc2nc(-c3cccnc3)c(Nc3ccccc3C)n2c1	100	98	98	29	99	.	.	.	.	.	.
O=C(NNC(=O)C1CCCCC1)c1ccc(Br)cc1	100	?	100	4	103	.	.	.	.	.	.
CCN(C(=O)CSc1nc2ccccc2c(=O)n1C(C)COC)C1CCS(=O)(=O)C1 (stereo unspecified)	105	99	103	17	102	.	.	.	.	.	.

From PubChem
